Active and inactive are the calls of the source. No cut-off for these calls is given here. Where only a bound is given, the exact number is not on record here.

In data set [1] the test system is Trypanosoma cruzi. The data set can be described thus: Trypanocidal activity against Trypanosoma cruzi MHOM/Pe/2011/Arequipa DTU 5 amastigotes infected in African green monkey Vero cells after 72 hrs by Giemsa-staining based microscopic assay. The following applies: MHOM/Pe/2011/Arequipa DTU 5, Vero. In kind it is functional, organism-based. In a few lines:
(§1)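 Vero cells were seeded at 1×10^4/well on coverslips. After 24 h they were infected with culture-derived trypomastigotes (MOI 1:10, 24 h), then washed. Compounds were added at 100–0.2 µM (DMSO 0.01% v/v) for 72 h at 37 °C, 5% CO2. Slides were methanol-fixed and Giemsa-stained; amastigotes and infected cells were counted over 500 host cells. IC50 was derived by curve fitting; triplicate wells, four separate determinations.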

In data set [2] the test system is Trypanosoma cruzi. The data set is described as follows: Trypanocidal activity against Trypanosoma cruzi MHOM/Pe/2011/Arequipa DTU 5 amastigotes infected in African green monkey Vero cells assessed as infected cells at 50 uM after 72 hrs by Giemsa-staining based microscopic assay relative to control. It counts as functional. In a few lines:
(§2)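 Infected Vero cell cultures were exposed for 72 h to a range of concentrations. Infected cells were counted microscopically on Giemsa-stained preparations and expressed relative to infected untreated controls. Values are means of three separate determinations; IC50 was derived by curve fitting.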

Data set [3] has as its system Trypanosoma cruzi. The data set is described as follows: Trypanocidal activity against Trypanosoma cruzi MHOM/Pe/2011/Arequipa DTU 5 amastigotes infected in African green monkey Vero cells assessed as reduction in infected cells after 72 hrs by Giemsa-staining based microscopic assay. The following applies: MHOM/Pe/2011/Arequipa DTU 5, Vero. It counts as functional, organism-based. In a few lines: as §2

Data set [4] has as its system Trypanosoma cruzi. The data set is described as follows: Trypanocidal activity against Trypanosoma cruzi MHOM/Pe/2011/Arequipa DTU 5 trypamastigotes derived from infected Balb/c albino mouse after 24 hrs by resazurin dye based assay. The following applies: MHOM/Pe/2011/Arequipa DTU 5, 24 h. It counts as functional, organism-based. The procedure, abridged:
(§3)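 Bloodstream trypomastigotes taken from mice at peak parasitaemia were seeded at 2×10^6 mL^-1 in RPMI with 10% FBS. Compounds were added at 50–0.2 µM and incubated 24 h at 37 °C, 5% CO2, then with resazurin for 4 h. SDS was added and absorbance read at 570/600 nm. IC50 was fitted; triplicate, four separate determinations.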
On the technique in general: Resazurin is reduced to fluorescent resorufin, in cell work by metabolically active cells.

Data set [5] has as its system Trypanosoma cruzi. The data set can be described thus: Trypanocidal activity against Trypanosoma cruzi TINF/CH/1956/Tulahuen DTU 6 trypamastigotes derived from infected Balb/c albino mouse after 24 hrs by resazurin dye based assay. In kind it is functional, organism-based. As to conditions: TINF/CH/1956/Tulahuen DTU 6, 24 h. In a few lines: as §3
The test system of data set [6] is Trypanosoma cruzi. The data set can be described thus: Trypanocidal activity against Trypanosoma cruzi IRHOD/CO/2008/SN3 DTU 1 trypamastigotes derived from infected Balb/c albino mouse after 24 hrs by resazurin dye based assay. It counts as functional, organism-based. As to conditions: IRHOD/CO/2008/SN3 DTU 1, 24 h. The procedure, abridged: as §3
Data set [7] has as its system Mus musculus. The data set can be described thus: Toxicity in Balb/c mouse assessed as reduction in body mass at […], po once daily for 5 consecutive days starting from day 10 post infection relative to control. The following applies: in vivo. In kind it is organism-based. Also noted: scale not given: the % may be the effect or the level left. The procedure, abridged:
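Infected female BALB/c mice, six per group, received oral doses of 20 mg·kg^-1/day for 5 consecutive days (total 100 mg·kg^-1) in 5% DMSO/0.5% HPMC vehicle, from day 10 or day 75 pi. Body mass and deaths were monitored during and after treatment.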

The target of data set [8] is T1, Superoxide dismutase (Trypanosoma cruzi (strain CL Brener)) (UniProt Q4DCQ3).
T1 sequence (whole entry): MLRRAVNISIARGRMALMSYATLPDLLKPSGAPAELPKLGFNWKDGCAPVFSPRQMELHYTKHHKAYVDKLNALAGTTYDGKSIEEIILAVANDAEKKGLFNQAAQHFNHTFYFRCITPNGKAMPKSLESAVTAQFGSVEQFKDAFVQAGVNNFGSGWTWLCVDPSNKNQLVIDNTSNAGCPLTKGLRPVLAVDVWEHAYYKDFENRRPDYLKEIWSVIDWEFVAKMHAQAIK
The data set is described as follows: Inhibition of Trypanosoma cruzi MHOM/Pe/2011/Arequipa DTU 5 epimastigotes Fe-SOD at 50 uM by UV-Visible spectrophotometric method relative to control. In a few lines: (§4)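 SOD activity of parasite Fe-SOD and human CuZn-SOD was measured spectrophotometrically by the Beyer and Fridovich method, with compounds at 1–100 µM. Values are averages of three rate determinations; IC50 was obtained by linear regression and differences were tested by Newman-Keuls.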

Data set [9] relates to Trypanosoma cruzi. The data set is described as follows: Trypanocidal activity against Trypanosoma cruzi IRHOD/CO/2008/SN3 DTU 1 amastigotes infected in African green monkey Vero cells after 72 hrs by Giemsa-staining based microscopic assay. The following applies: IRHOD/CO/2008/SN3 DTU 1, Vero. It counts as functional, organism-based. In a few lines: as §1
The subject of data set [10] is Trypanosoma cruzi. The data set is described as follows: Trypanocidal activity against Trypanosoma cruzi MHOM/Pe/2011/Arequipa DTU 5 epimastigotes after 48 hrs by resazurin dye based assay. In kind it is functional, organism-based. As to conditions: MHOM/Pe/2011/Arequipa DTU 5, 48 h. The procedure, abridged: (§5)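 Exponential-phase epimastigotes were seeded at 5×10^5 mL^-1 with compounds at 100–0.2 µM (DMSO 0.01% v/v) at 28 °C. After 48 h, resazurin was added for another 24 h. SDS was then added and absorbance read at 570 and 600 nm.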

A further data set deals with T2, Superoxide dismutase (Trypanosoma cruzi (strain CL Brener), UniProt Q4DCQ3).
T2 sequence (Q4DCQ3 whole entry): T1 sequence (whole entry)
The data set is described as follows: Inhibition of Trypanosoma cruzi MHOM/Pe/2011/Arequipa DTU 5 epimastigotes Fe-SOD by UV-Visible spectrophotometric method. In a few lines: as §4

Data set [11] is described as follows: Selectivity index, ratio of IC50 for African green monkey Vero cells to IC50 for Trypanosoma cruzi IRHOD/CO/2008/SN3 DTU 1 amastigotes infected in African green monkey Vero cells. As to conditions: read-out: Ratio IC50. In kind it is toxicity. In a few lines:
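SI is Vero IC50 divided by the IC50 for the stated parasite form. For Vero cytotoxicity, cells were seeded at 1.25×10^4 mL^-1 with compounds at 1000–1 µM, incubated 48 h, then given resazurin for a further 24 h (72 h total), with absorbance read at 570/600 nm. Triplicate, four determinations.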

The test system of data set [12] is Mus musculus. The data set can be described thus: Hepatotoxicity in Balb/c mouse infected with Trypanosoma cruzi MHOM/Pe/2011/Arequipa DTU 5 trypamastigotes assessed as change in alkaline phosphatase level at […], po once daily for 5 consecutive days starting from day 75 post infection measured on day 127 post infection by biochemical analysis relative to control. It counts as toxicity, organism-based. As to conditions: in vivo. In a few lines:
(§6)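 Serum clinical chemistry in Arequipa-infected female BALB/c mice. Oral 20 mg·kg-1 per day for 5 days, started day 10 or day 75 pi. Samples taken at day 16 pi or day 81 pi, and on necropsy day. Markers: CK-MB and LDH (U/L), AST, ALT and alkaline phosphatase (U/L), total bilirubin. Results scored relative to infected untreated controls; uninfected reference n = 15.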

Data set [13] relates to Trypanosoma cruzi. The data set is described as follows: Trypanocidal activity against Trypanosoma cruzi IRHOD/CO/2008/SN3 DTU 1 epimastigotes after 48 hrs by resazurin dye based assay. In kind it is functional, organism-based. As to conditions: IRHOD/CO/2008/SN3 DTU 1, 48 h. In a few lines: as §5
The test system of data set [14] is Trypanosoma cruzi. The data set can be described thus: Antitrypanosomal activity against Trypanosoma cruzi MHOM/Pe/2011/Arequipa DTU 5 epimastigotes assessed as effect on parasite glycolytic pathway by measuring reduction in pyruvate excretion at IC25 after 72 hrs by 1H NMR method. In kind it is functional, organism-based. The procedure, abridged:
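Arequipa epimastigotes exposed at IC25 for 72 h alongside an untreated control. Excreted catabolites were analysed by 1H NMR, and each peak is reported as % variation versus the control. Three separate determinations.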

The test system of data set [15] is Mus musculus. The data set is described as follows: Hepatotoxicity in Balb/c mouse infected with Trypanosoma cruzi MHOM/Pe/2011/Arequipa DTU 5 trypamastigotes assessed as change in total bilirubin level at […], po once daily for 5 consecutive days starting from day 10 post infection measured on day 127 post infection by biochemical analysis relative to control. The following applies: in vivo. It counts as toxicity, organism-based. In a few lines: as §6

As for `O=C(Cn1ccnc1[N+](=O)[O-])NCc1ccccc1` [BENZNIDAZOLE], the IC50 (as a rule, the concentration needed to halve the response being measured) in the data set with Trypanosoma cruzi [1] came to 8.3 µM; in the data set on Trypanosoma cruzi [3], 15.1 µM; in the data set on Trypanosoma cruzi [4] it was 12.4 µM; in the data set on Trypanosoma cruzi [5] it was 15.1 µM. Also, the Activity in the data set with Trypanosoma cruzi [2] amounted to 20%.
With `COc1ccc(C(=O)CCN2CCN(c3ccc([N+](=O)[O-])cc3)CC2)cc1`, the IC50 with Trypanosoma cruzi [6] is 3.1 µM; in the data set with Trypanosoma cruzi [1], 29.4 µM; in the data set with Trypanosoma cruzi [9], 30.5 µM; in the data set on Trypanosoma cruzi [10], 31.6 µM; against Superoxide dismutase, 5 µM; with Trypanosoma cruzi [13], 22 µM. The IC50 with Trypanosoma cruzi [3] was determined as 47.9 µM; with Trypanosoma cruzi [4], 11.7 µM; in the data set with Trypanosoma cruzi [5], 14.5 µM. Also, the Activity was 52% in the data set on Trypanosoma cruzi [2], > 10% with Mus musculus [7], < 10% in the data set with Mus musculus [12] and < 10% in the data set with Mus musculus [15]. Further, in data set [8], the inhibition (commonly the change of the read-out against control, counted positive when it falls) was determined as 100%. For the same compound, the selectivity ratio in data set [11] came to 19.2. The outcome in the data set on Trypanosoma cruzi [14] was inactive.
For `COc1ccc(C(=O)CCN2CCN(c3ccc(Cl)cc3)CC2)cc1`, the IC50 in the data set with Trypanosoma cruzi [6] was found to be 3.9 µM; in the data set with Trypanosoma cruzi [1], 3.6 µM; in the data set with Trypanosoma cruzi [9], 5.8 µM; in the data set with Trypanosoma cruzi [10], 9.5 µM; at Superoxide dismutase, 6.5 µM; in the data set on Trypanosoma cruzi [13], 6.3 µM. The results for the IC50 with Trypanosoma cruzi [3], with Trypanosoma cruzi [4] and in the data set on Trypanosoma cruzi [5] were 6.4 µM, 3.4 µM and 2.9 µM, respectively. In addition, the Activity is given as 15% in the data set with Trypanosoma cruzi [2], > 10% in the data set on Mus musculus [7], < 10% with Mus musculus [12] and < 10% in the data set with Mus musculus [15]. This compound also showed an inhibition in data set [8] of 100%. Moreover, the selectivity ratio in data set [11] amounted to 51.5. Besides, in the data set on Trypanosoma cruzi [14], the result was inactive.
In the case of `COc1ccc(C(=O)CCN2CCN(c3ccc(F)cc3)CC2)cc1`, the IC50 was 1.4 µM in the data set on Trypanosoma cruzi [6]; 0.6 µM in the data set with Trypanosoma cruzi [1]; 3.1 µM in the data set on Trypanosoma cruzi [9]; 1.4 µM in the data set with Trypanosoma cruzi [10]; 7.8 µM against Superoxide dismutase; 2 µM in the data set with Trypanosoma cruzi [13]. In addition, the IC50 is 1.9 µM with Trypanosoma cruzi [3], 1.1 µM in the data set with Trypanosoma cruzi [4] and 1.2 µM in the data set with Trypanosoma cruzi [5]. Besides, the Activity with Trypanosoma cruzi [2] is 7%; in the data set on Mus musculus [7], > 10%; in the data set on Mus musculus [12] it was < 10%; with Mus musculus [15] it was < 10%. The compound also came in with an inhibition in [8] of 100%. For the same compound, in data set [11], the selectivity ratio was 17.6. In the data set on Trypanosoma cruzi [14], the outcome was Active.
